# Source: PubChem BioAssay AID624467 (The Scripps Research Institute Molecular Screening Center, 2012)
# Out of some 360,000 compounds screened, about 3,600 (1%) were called active. The list comes from a sample in which actives are over-represented; it also holds similar structures and randomly drawn compounds. Unmarked numbers belong to inactive results.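 How the source made its calls: active means activation above the mean activation of all test compounds in the run plus 3 SD (cut at about 38% in these data); inactive means the rest.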
# Target: Trace amine-associated receptor 1 (Homo sapiens) (UniProt Q96RJ0)
# Sequence (Q96RJ0 whole entry, looked up): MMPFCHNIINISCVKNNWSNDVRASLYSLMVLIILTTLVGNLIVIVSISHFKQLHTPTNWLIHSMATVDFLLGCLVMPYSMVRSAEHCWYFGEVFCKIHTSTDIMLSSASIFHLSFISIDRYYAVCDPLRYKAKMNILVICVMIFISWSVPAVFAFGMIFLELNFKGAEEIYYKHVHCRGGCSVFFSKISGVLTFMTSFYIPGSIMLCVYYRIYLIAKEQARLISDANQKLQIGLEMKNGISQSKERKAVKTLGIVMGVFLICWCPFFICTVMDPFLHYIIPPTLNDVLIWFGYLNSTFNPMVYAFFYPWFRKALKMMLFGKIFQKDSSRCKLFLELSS
# Assay: human TAAR1 agonists, primary screen, Fluo-8 calcium fluorescence, CHO RD-HGA16 cells (AID 624467)
# Settings: CHO RD-HGA16 TAAR1, Fluo-8 calcium fluorescence; at 3 µM; active compounds read high; vehicle wells 0%, saturating PEA agonist 100%
# Summary of the method: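 test system = CHO RD-HGA16 cells carrying human TAAR1 plus Gα16 | schedule = 17-24 h seeding, 75 min 37 °C dye, 30 min RT | compound dosing = 3 µM single concentration | control set = DMSO and PEA EC100 | replicates = n 1 | signal = Fluo-8 fluorescence, 5 s baseline then 140 s kinetic read | measure = percent activation vs PEA EC100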
row,Structure (SMILES),activation
1,CC(C)(C)n1nc(C2CC2)c(Br)c1NC(=O)c1ccccc1F,-2.19%
2,CC(=NNC(N)=O)c1ccc(Cl)c(-n2cccc2)c1,0.51%
3,CN1C(=O)/C(=N/OC(=O)c2ccccc2Br)c2ccccc21,2.86%
4,CCCSc1nc2c(c(=O)n(C)c(=O)n2C)n1Cc1ccc(C)cc1,52.6% (active)
5,CC(=O)NC(=S)NNC(=O)c1ccc(Br)cc1,6.34%
6,CCCCn1c(N)c(N(CC(C)C)C(=O)C2CSC3(C)CCC(=O)N23)c(=O)[nH]c1=O (stereo not given),4.3%
7,COC(=O)c1[nH]c2cccc(C)c2c1NC(=O)CN1CCCc2ccccc21,38.2% (active)
8,CCCCCc1c(Cc2ccccc2)ncn1CCc1ccccc1OC,62.8% (active)
9,Cc1ccc(Cl)c(OCC(=O)N2CCc3ccccc3C2)c1,0.5%
10,Cc1ccc(NC(=O)Cn2c(C)csc2=O)cc1,0.43%
11,O=C(NCCN1CCOCC1)/C(=C/c1ccc(F)cc1)NC(=O)c1ccccc1,-2.27%
12,Cc1ccc(O)c(/C=N/NC(=O)COc2ccc3c(C)cc(=O)oc3c2)c1,6.72%
13,c1ccc(Nc2nc(N3CCOCC3)c3ccccc3n2)cc1,98.4% (active)
14,CC1CCN(C(=O)CCc2nnc3ccc(NCc4ccco4)nn23)CC1,6.46%
15,COc1ccc(/C(N)=N/OC(=O)CCCc2ccccc2)cc1,5.81%
16,COC(=O)c1cc2c(c3c4ccccc4n(S(=O)(=O)c4cccc(C)c4)c13)C(=O)N(Cc1ccccc1)C2,3.11%
17,Cc1cc(OC(=O)NCCc2ccc(F)cc2)ccc1F,3.75%
18,COc1ccc(C(=O)NC(=S)NNC(=O)CCc2ccccc2)cc1,108% (active)
19,Cc1cc(NCCc2c[nH]c3ccccc23)ccc1Oc1cccnc1,-0.68%
20,Cn1cnc2c1c(=O)n(Cc1c(Cl)cccc1Cl)c(=O)n2C,1.55%
21,CCc1ccc(NC(=O)Nc2ccncc2)cc1,30.2%
22,CSc1ccc(-c2c(C#N)c(N)nc3c2c(C)nn3-c2ccccc2)cc1,8.14%
23,Cc1ccc2cc(C)c(N3CCC(C)CC3)nc2c1,17.1%

row,Structure (SMILES),activation
1,CC(C)C(=O)Nc1nnc(SCC(=O)N2C(C)CCCC2C)s1 (stereo not given),2.6%
2,O=S1(=O)c2c(cccc2N2CCCCC2)O[C@H](COCc2ccccc2)CN1C1CC1,-0.15%
3,C=CCNC(=S)N1CCc2[nH]c3ccccc3c2C1,6.5%
4,CC(Oc1ccc(Cl)cc1)C(=O)OCC(=O)Nc1ncc(Cl)cc1Cl (stereo not given),74.1% (active)
5,O=[N+]([O-])c1ccc2[nH]c3c(c2c1)CCCC3O (stereo not given),2.87%
6,O=C(NCc1ccccc1)[C@H]1CCCN1C(=O)[C@@H]1CCCN1C(=O)c1ccc(Cl)cc1Cl,0.11%
7,Nc1nnn(CC(=O)N/N=C/c2ccccc2)n1,43.3% (active)
8,CC(=O)c1c(C)[nH]c(C(=O)OCC(=O)Nc2c(C)cccc2C)c1C,18.7%
9,CCOc1ccc(Cn2c(SCCCCC#N)nc3c2c(=O)n(C)c(=O)n3C)cc1OCC,17.1%
10,COCCN1C(=O)N(c2ccc(Cl)cc2)C(=O)C1CC(=O)Nc1cc(OC)cc(OC)c1 (stereo not given),18.5%
11,Cc1cc2oc(=O)cc(-c3ccccc3)c2c(C)c1-c1ccc(OC(F)(F)F)cc1,2.46%
12,O=C(NC1CCCC1)C(c1ccc(Cl)cc1)N(C(=O)c1csnn1)C1CC1 (stereo not given),2.16%
13,N=C1C(c2nc3ccccc3[nH]2)=C(O)CN1NC(=O)c1c[nH]c2ccccc12,41.7% (active)
14,COCCCn1c(SCC(=O)NC2CCCC2)nnc1-c1ccccc1,0.55%
15,CN1CCCN(C(=O)C2CCCCC2)CC1,1.26%
16,COc1ccc(C2/C=C\CN(CC(C)C)CC(=O)N2Cc2ccc(F)cc2)cc1 (stereo not given),-1.75%
17,CCCCCCCCN1C(=O)[C@@H](CC(=O)NCc2ccc(C)o2)C[C@@]2(C(=O)OC)C1=C[C@H](C(C)(C)C)O[C@@H]2C,-1.18%
18,N#CC1(NC(=O)COC(=O)CCN=C2NS(=O)(=O)c3ccccc32)CCCCC1,1.14%
19,CN(C)CCCN(C(=O)c1ccc(S(=O)(=O)N2CCCCCC2)cc1)c1nc2ccc(Br)cc2s1,58.3% (active)
20,OC[C@H]1O[C@@H](c2nc(-c3nc(-c4ccc(F)cc4)no3)cs2)[C@H](O)[C@@H](O)[C@H]1O,0.88%
21,CCOc1ccc(/C=C(/NC(=O)c2ccccc2)C(=O)NCCC(=O)O)cc1,5.67%
22,C[C@H](O)[C@@H]1C(=O)N2CCc3c([nH]c4ccccc34)[C@@H]2C[C@@H]1N(C)C(=O)Nc1ccc(F)cc1,9.88%
